Only some compounds are listed: those with a hit (about 3.5% of all), similar ones and a draw of the others.
RGS4 pot: RGS4 potentiators or activators, primary screen, cell-based, HEK293 M3R inducible RGS4, calcium flux; 310,000 tested, 0.92% active; AID 463111, 2010; B-score at 10 µM; carbachol calcium flux Fluo4; hits give low values;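 active means B-score of the integrated calcium signal more than 4 SD below the library mean, with starting fluorescence not abnormally high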;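 further: negative B-score means reduced calcium response which marks RGS4 activation or potentiation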
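Assay system: Inducible-RGS4 HEK293 cells carrying M3 receptor | Schedule: Compound preincubation 20 min at room temperature before agonist | Signal: Kinetic calcium fluorescence imaging with Fluo4-AM dye, 2 µM | Read-out basis: B score from integrated fluorescence ratio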
MrgX1 antagonist: antagonists of human MrgX1 receptor, primary screen, HEK293 cells, Fluo-4 calcium flux. Mas-related G-protein coupled receptor member X1 (Homo sapiens), Q96LB2. BAM8-22 antagonism; hits give low values. B-score at 10 µM. 310,000 tested, 1.3% active;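 active means calcium-response B-score plate-corrected more than 3 library SD below zero, starting fluorescence within 5 deviations, no agonist response on first addition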;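 further: peak minus trough fluorescence over baseline after final BAM8-22 challenge near maximal dose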
Target sequence (Q96LB2 whole entry, looked up): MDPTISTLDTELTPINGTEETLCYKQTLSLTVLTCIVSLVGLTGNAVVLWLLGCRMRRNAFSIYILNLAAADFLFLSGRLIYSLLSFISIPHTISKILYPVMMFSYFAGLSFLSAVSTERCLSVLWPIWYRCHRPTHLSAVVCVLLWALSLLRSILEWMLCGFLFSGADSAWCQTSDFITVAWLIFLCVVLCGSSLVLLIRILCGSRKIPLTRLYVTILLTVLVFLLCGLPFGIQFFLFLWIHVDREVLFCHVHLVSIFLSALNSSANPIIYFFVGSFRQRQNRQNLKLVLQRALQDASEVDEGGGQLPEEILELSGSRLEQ
RGS4 block: RGS4 inhibitors, primary screen, cell-based, HEK293 M3R inducible RGS4, calcium flux. Regulator of G-protein signaling 4 (Homo sapiens), P49798. Fluo-4 calcium flux; hits give high values; triggered by carbachol at its EC20. B-score at 10 µM. 310,000 tested, 0.45% active. AID 463165, 2010;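 active means B-score, a plate-corrected calcium signal, over three deviations above library mean, with baseline fluorescence within five deviations of library mean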;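 further: RGS4 expression induced by doxycycline in cells with stable M3 receptor; B-score is computed from the integrated fluorescence ratio over baseline after carbachol; higher B-score means a larger calcium signal and so more RGS4 inhibition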
Target sequence (P49798 whole entry, looked up): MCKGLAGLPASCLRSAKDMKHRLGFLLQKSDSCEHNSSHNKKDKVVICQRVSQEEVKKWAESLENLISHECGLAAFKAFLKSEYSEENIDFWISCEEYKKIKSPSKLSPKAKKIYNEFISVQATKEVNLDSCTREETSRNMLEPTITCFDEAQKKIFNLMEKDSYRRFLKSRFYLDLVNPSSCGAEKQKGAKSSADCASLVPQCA
MrgX1 agonist: agonists of human MrgX1 receptor, primary screen, HEK293 cells, Fluo-4 calcium flux | Mas-related G-protein coupled receptor member X1 (Homo sapiens), Q96LB2 | Fluo-4 calcium fluorescence, agonist mode; hits give high values | B-score at 10 µM | 310,000 tested, 0.44% active | AID 588627, 2011;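 active means calcium response B-score plate-corrected fluorescence ratio at least 3 library SD, with starting fluorescence B-score inside 5 SD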
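Test system: HEK293 cells stably expressing human MrgX1 receptor; Input: fifteen thousand cells per well; Dosing: compound delivered in addition one of three; Schedule: overnight seeding, then 1 h dark dye loading; Technique: Fluo-4 NW calcium fluorescence; Measure: B-scored fluorescence response ratio; Controls: positive and negative controls per plate.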
MrgX1 PAM: positive allosteric modulators of MrgX1, primary screen, HEK293 cells, Fluo-4 calcium flux; FDSS; hits give high values; B-score at 10 µM; 310,000 tested, 0.63% active; Mas-related G-protein coupled receptor member X1 (Homo sapiens), Q96LB2;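 active means plate-corrected calcium response at least 3 library SD above typical, normal starting fluorescence, not activating the receptor alone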;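 further: compound read alongside a low EC10 to EC30 dose of BAM8-22 agonist; peak minus trough fluorescence over baseline measured at the second addition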
* = called active by the depositor; ! = not active in a repeat.

How did CC(C)N=C(N)N=C(N)Nc1ccc(Cl)cc1 do in these assays?
MrgX1 antagonist: inactive; MrgX1 agonist: inactive; MrgX1 PAM: inactive

How did CN(C)c1ccc(C2C=C(c3ccc(Cl)cc3OC(F)F)Nc3ncnn32)cc1 (centres undefined) do in these assays?
RGS4 pot: inactive; MrgX1 antagonist: inactive; RGS4 block: inactive; MrgX1 agonist: 39.9*; MrgX1 PAM: inactive

Results for Cc1cc([N+](=O)[O-])ccc1NC(=O)CSc1nnc(C)n1C ?
RGS4 pot: inactive; MrgX1 antagonist: inactive; RGS4 block: inactive; MrgX1 agonist: inactive; MrgX1 PAM: inactive

How did Cc1nn(-c2ccccc2)c(Cl)c1CN(C(=O)CCl)c1cccc2ccccc12 do in these assays?
RGS4 pot: inactive; MrgX1 antagonist: inactive; RGS4 block: inactive; MrgX1 agonist: inactive; MrgX1 PAM: 10.5*

Results for COc1ccc(C(=O)OCCOc2cccc(Cl)c2)cc1S(=O)(=O)N1CCOCC1 ?
RGS4 pot: inactive; MrgX1 antagonist: inactive; RGS4 block: inactive; MrgX1 agonist: inactive; MrgX1 PAM: inactive

How did COc1cc(C(=O)NC(=S)NNC(=O)c2ccc3c(c2)OCO3)cc(OC)c1OC do in these assays?
RGS4 pot: inactive; MrgX1 antagonist: inactive; RGS4 block: inactive; MrgX1 agonist: 60.1*; MrgX1 PAM: inactive

How did COc1ccc(OC)c(C(=O)c2ccc(C(=O)Nc3ccc(NC(C)=O)cc3)cc2)c1 do in these assays?
RGS4 pot: inactive; MrgX1 antagonist: inactive; RGS4 block: inactive; MrgX1 agonist: inactive; MrgX1 PAM: inactive

Results for O=C(CCc1nnc(CCCCc2ccccc2)o1)NCCN1CCOC1=O ?
RGS4 pot: inactive; MrgX1 antagonist: -5.33*; RGS4 block: inactive; MrgX1 agonist: inactive; MrgX1 PAM: inactive

What do the screens show for `CCC1CCCCN1CCCNC(=O)c1ccc2c(c1)N(Cc1c(F)cccc1Cl)C(=O)CS2` (centres undefined)?
RGS4 pot: -8.16*; MrgX1 antagonist: inactive; RGS4 block: inactive; MrgX1 agonist: inactive; MrgX1 PAM: inactive

How did C/C(=C/CCC(C)C1CCC2(C)C3CCC4C(C)(C)C(=O)CCC4(C)C3=CCC12C)C(=O)O (centres undefined) do in these assays?
RGS4 pot: -7.76*; RGS4 block: inactive

Results for Cc1[nH]c2ccccc2c1C(=O)C(C)OC(=O)c1ccccc1NCCO (centres undefined) ?
RGS4 pot: inactive; MrgX1 antagonist: inactive; RGS4 block: inactive; MrgX1 agonist: inactive; MrgX1 PAM: inactive

Results for Cc1cc(C(=O)COC(=O)CC2Sc3ccccc3NC2=O)c(C)n1-c1cccc(C(F)(F)F)c1 (centres undefined) ?
RGS4 pot: -8.25*; MrgX1 antagonist: inactive; RGS4 block: inactive; MrgX1 agonist: inactive; MrgX1 PAM: inactive

How did CCC(C)NC(=O)c1ccc(N2CC3CC(C2)c2cccc(=O)n2C3)c(NC(=O)c2ccc(Br)o2)c1 (centres undefined) do in these assays?
RGS4 pot: inactive; MrgX1 antagonist: inactive; RGS4 block: inactive; MrgX1 agonist: inactive; MrgX1 PAM: inactive

What do the screens show for `COc1ccc(S(=O)(=O)N2CCCC2)cc1C(=O)O`?
RGS4 pot: inactive; MrgX1 antagonist: inactive; RGS4 block: inactive; MrgX1 agonist: inactive; MrgX1 PAM: inactive

Results for Cc1ccccc1N/C(=C(/C(Cl)=C(Cl)Cl)[N+](=O)[O-])n1nnc2ccccc21 ?
RGS4 pot: inactive; MrgX1 antagonist: -4.96*; RGS4 block: inactive; MrgX1 agonist: inactive; MrgX1 PAM: inactive

Results for CCC1C(=O)NCCN1C(=O)CCc1nnc(CCc2ccc(OC)cc2)o1 (centres undefined) ?
RGS4 pot: inactive; MrgX1 antagonist: -5.68*; RGS4 block: inactive; MrgX1 agonist: inactive; MrgX1 PAM: inactive

Results for COc1ccc(/C=N/Nc2nc(Nc3ccccc3)nc(N3CCCC3)n2)cc1 ?
RGS4 pot: inactive; MrgX1 antagonist: -5.93*; RGS4 block: inactive; MrgX1 agonist: inactive; MrgX1 PAM: inactive

Results for CCOc1ccc(S(=O)(=O)N2CCC(C(=O)NC3CCCCC3)CC2)cc1 ?
RGS4 pot: inactive; MrgX1 antagonist: inactive; RGS4 block: inactive; MrgX1 agonist: inactive; MrgX1 PAM: inactive

How did CCC(=O)Nc1cc(C(F)(F)F)ccc1N1CCOCC1 do in these assays?
RGS4 pot: inactive; MrgX1 antagonist: inactive; RGS4 block: inactive; MrgX1 agonist: inactive; MrgX1 PAM: inactive

How did Cc1cccc(-n2nc(C(=O)c3ccco3)cc(-c3nc4ccccc4[nH]3)c2=N)c1 do in these assays?
RGS4 pot: -8.08*; MrgX1 antagonist: inactive; RGS4 block: inactive; MrgX1 agonist: inactive; MrgX1 PAM: inactive

How did CCC1CCCCN1C(=O)Cn1c(=O)n(CCCC(=O)NCc2ccco2)c(=O)c2sccc21 (centres undefined) do in these assays?
RGS4 pot: inactive; MrgX1 antagonist: inactive; RGS4 block: inactive; MrgX1 agonist: inactive; MrgX1 PAM: inactive

What do the screens show for `COc1ccc(NC(=O)C(=O)NNC(=O)C(C)Oc2ccc(Cl)cc2Cl)cc1` (centres undefined)?
RGS4 pot: inactive; MrgX1 antagonist: -6.24*; RGS4 block: inactive; MrgX1 agonist: inactive; MrgX1 PAM: inactive

How did Cc1ccc(S(=O)(=O)/N=C2/NC(=O)/C(=C/c3cccnc3)S2)cc1 do in these assays?
RGS4 pot: inactive; MrgX1 antagonist: inactive; RGS4 block: inactive; MrgX1 agonist: 31.1*; MrgX1 PAM: inactive

Results for C/C(=N\NC(=O)c1ccc(=O)[nH]n1)c1cccnc1 ?
RGS4 pot: inactive; MrgX1 antagonist: inactive; RGS4 block: inactive; MrgX1 agonist: inactive; MrgX1 PAM: inactive

What do the screens show for `O=C1C2CCCN2C(=O)N1CCCCN1CCN(c2cccc(Cl)c2)CC1` (centres undefined)?
RGS4 pot: inactive; MrgX1 antagonist: inactive; RGS4 block: inactive; MrgX1 agonist: inactive; MrgX1 PAM: inactive

How did Cc1ccc(N=C2SC(C(=O)Nc3ccc(OC(F)(F)F)cc3)C(N)=C2C(=O)Nc2c(C)cc(C)cc2C)cc1 (centres undefined) do in these assays?
MrgX1 antagonist: inactive; MrgX1 agonist: inactive; MrgX1 PAM: 10.4*

How did CCOc1ccc(/C=C2\SC(=S)N(NS(=O)(=O)c3ccccc3)C2=O)cc1OC do in these assays?
RGS4 pot: inactive; MrgX1 antagonist: inactive; RGS4 block: inactive; MrgX1 agonist: inactive; MrgX1 PAM: inactive

How did COCCSc1nnc(NC(=O)CCS(=O)(=O)c2ccccc2)s1 do in these assays?
RGS4 pot: inactive; MrgX1 antagonist: inactive; RGS4 block: inactive; MrgX1 agonist: inactive; MrgX1 PAM: inactive
